Source: PubChem BioAssay
HTRA1 inhibitor: HTRA1 serine protease inhibitors, primary screen, biochemical, fluorescence polarization, HTS. Q92743. recombinant HTRA1, FP-rhodamine activity-based probe. inhibition, % at 5.96 µM. 340,000 tested, 0.5% active. AID 504803, 2011; in the data active = inhibition above about 36%;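 note: 0% = enzyme with DMSO and 100% = wells lacking enzyme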
pPAFAH inh: pPAFAH enzyme inhibitors, primary screen, biochemical, fluorescence polarization, human; Platelet-activating factor acetylhydrolase (Homo sapiens), Q13093; 330,000 tested, 1.5% active; inhibition, % at 3.39 µM; recombinant pPAFAH, FP-rhodamine probe fluorescence polarization;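 active = inhibition above the mean inhibition across the screen plus 3 SD, cut at about 25% in these data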;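 note: inhibitors block binding of the rhodamine activity-based probe so polarization drops; 0% = enzyme with DMSO and 100% = wells lacking pPAFAH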
SIAE primary: human SIAE inhibitors, primary screen, biochemical, fluorescence polarization, FP-Rh probe, 1536-well HTS | Sialate O-acetylesterase (Homo sapiens), Q9HAT2 | SIAE FP-Rh probe binding | inhibition, % at 9.66 µM | 370,000 tested, 0.69% active;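 active = inhibition above a cutoff: mean of compounds within the control limits plus 3 SD of those, cut at about 17% in these data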;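 note: 0% = plate median of compound wells and 100% = probe without SIAE protein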
mABHD4 FP: ABHD4 inhibitors, primary screen, biochemical, fluorescence polarization, mouse. (Lyso)-N-acylphosphatidylethanolamine lipase (Mus musculus), Q8VD66. purified mABHD4, FP-Rh probe fluorescence polarization. inhibition, % at 8.92 µM. 370,000 tested, 0.54% active. AID 720543, 2013;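 active = inhibition exceeding the mean over every tested compound plus 3 SD, cut at about 30% in these data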;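 note: 0% = plate median of compound wells and 100% = S159A mutant with DMSO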
Target sequence (Q8VD66 whole entry, looked up): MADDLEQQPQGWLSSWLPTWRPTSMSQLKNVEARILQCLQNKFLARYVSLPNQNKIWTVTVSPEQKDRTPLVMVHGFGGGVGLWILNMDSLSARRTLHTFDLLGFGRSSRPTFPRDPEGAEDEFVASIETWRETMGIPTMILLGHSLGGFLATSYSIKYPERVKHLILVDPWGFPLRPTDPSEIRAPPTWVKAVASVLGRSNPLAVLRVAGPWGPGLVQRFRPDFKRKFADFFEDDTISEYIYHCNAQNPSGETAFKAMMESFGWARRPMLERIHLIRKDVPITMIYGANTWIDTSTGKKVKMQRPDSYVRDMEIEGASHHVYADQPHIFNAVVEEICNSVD
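Test system: mouse ABHD4 enzyme, wild type. Reagent: FP-Rh fluorescent activity-based probe, added after compound pre-incubation. Timing: pre-incubation 45 min, probe exposure 60 min, at 25 °C. Technique: FP readout, ex 525 nm / em 598 nm. Benchmarks: high control S159A mutant with DMSO, low control median of compound wells.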
TCR CD3 inh: inhibitors of human TCR-CD3 interaction, primary screen, biochemical, fluorescence, TAMRA-labeled TCR probe | T-cell receptor (TCR) | inhibition, % at 9.4 µM | 360,000 tested, 0.37% active | AID 651800, 2012; in the data active = inhibition above about 19%;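 note: recombinant mutant TCR 2C K166C tagged with TAMRA read by polarization; 0% = receptor in buffer alone and 100% = receptor with positive control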
pPAFAH confirm: pPAFAH (PLA2G7) enzyme inhibitors, confirmation, biochemical, fluorescence polarization, human; recombinant pPAFAH, FP-Rh probe fluorescence polarization; 2,300 tested, 72% active; inhibition, % at 3.39 µM; shares compounds with pPAFAH inh;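 active = mean inhibition of the triplicate above the hit cutoff set for the earlier primary screen, cut at about 25% in these data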;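 note: 0% = enzyme with DMSO and 100% = wells lacking pPAFAH enzyme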
* hit, by the source's call; . = not tested or not shown. The list is not random: actives were taken first. Their share in the collection is about 2.3%.

SMILES	HTRA1 inhibitor	pPAFAH inh	SIAE primary	mABHD4 FP	TCR CD3 inh	pPAFAH confirm
Cn1c(=N)n(CC(=O)c2ccc(Br)cc2)c2ccccc21	-12	35*	3	0	-7	6
S=c1[nH]nc(-c2ccco2)n1/N=C/c1cccc(Cl)c1Cl	-10	20	-15	8	5	.
CC1=C(C(=O)OCc2ccccc2)C(c2ccsc2)NC(=O)N1C (stereo not drawn)	-1	9	-2	-12	4	.
N#Cc1ccccc1NCCCN1CCC(C(O)(c2ccccc2)c2ccccc2)CC1	.	.	-4	-2	.	.
CCC(CC)NC(=O)COC(=O)c1ccc(OCc2ccc(C(C)=O)cc2OC)c(OC)c1	-16	27*	-11	-13	-1	.
Cc1ccc(NC(=O)CN2C(=O)N/C(=C/c3cccn3-c3ccc(C(=O)O)cc3)C2=O)cc1	-4	71*	1	3	11	41*
Cc1nc2ccc(NC(=O)c3cc(F)cc(F)c3)cc2c(=O)[nH]1	.	.	-1	9	.	.
O=C1NC(=S)S/C1=C\c1ccc(SCc2ccccc2)o1	-32	40*	-10	-16	4	58*
CCCCC(=O)NC(c1ccc(OC)cc1)c1ccc2cccnc2c1O (stereo not drawn)	18	.	8	4	5	.
COc1ccc(CCNC(=O)c2ccc3nc(-c4ccco4)c(-c4ccco4)nc3c2)cc1OC	21	44*	.	.	.	20
O=C1CCCC2=C1C(c1ccco1)Nc1ccc3ccccc3c12 (stereo not drawn)	15	40*	4	25	11	29*
Cc1ccc(N2CCN(/N=C\c3cccnc3)CC2)cc1	.	.	7	11	.	.
CCOC(=O)c1cccc(NC(=O)CN(C)S(=O)(=O)c2ccc(F)cc2)c1	.	.	1	-1	.	.
Cc1ccc(S(=O)(=O)N2[C@H](CC(=O)c3cccs3)OC[C@@H]2C(C)C)cc1	.	.	-5	-14	3	.
Cc1cnc(C(=O)Nc2ccccc2C(=O)N2CCOCC2)cn1	1	37*	1	-1	-4	4
CC(C)(C)c1cc(NCCCn2ccnc2)n2ncc(-c3ccc(Cl)cc3)c2n1	7	39*	11	12	1	19
COc1cc2cc(Oc3ccc4ccc(=O)oc4c3)c(=O)oc2cc1O[C@@H]1O[C@H](CO)[C@@H](O)[C@H](O)[C@H]1O	-13	50*	-1	14	4	18
CCNc1ccc(Br)cc(C(=O)/C=C/c2c(Cl)cccc2Cl)c1=O	58*	44*	.	.	.	28*
COC(=O)CCC(=O)OC1(C)C(=O)C2=COC(c3ccc(OC)cc3)=CC2=C(Br)C1=O (stereo not drawn)	.	35*	.	.	.	21
NC(=O)N/N=C/c1ccc(-c2ccc([N+](=O)[O-])cc2)o1	5	-1	11	-1	-7	.
CCN(C(=O)[C@@H](C)[C@@H](O)c1ccc2ccccc2c1)c1ccccc1	.	.	-1	-3	.	.
CN(CC(=O)Nc1cccc(F)c1)C(=O)c1ccc(OCc2ccccc2)cc1	-6	3	7	3	-5	.
Cc1cccc(C)c1NC(=O)CN(C)C(=O)c1cc(S(=O)(=O)N(C)C)ccc1N1CCCC1	-5	35*	0	3	3	4
Cc1cccc(NS(=O)(=O)c2ccc(OCC(=O)N3CCCC3)cc2)c1	7	34*	2	2	3	.
O=C1CCCC2=C1C(c1ccccc1)C1C(=O)c3ccccc3C1=N2 (stereo not drawn)	10	6	2	25	6	.
O=C(CCCn1c(SCC(=O)NC2CCCCC2)nc2ccccc2c1=O)NCC1CCCO1 (stereo not drawn)	7	5	-10	5	0	.
O=c1oc2ccccc2cc1-c1csc(NN=C2CCCC2)n1	-5	10	6	14	-4	.
Oc1cccc(Nc2nc(O)c(/C=C3\C=Nc4ccccc43)s2)c1	-31	28*	-55	-86	-19	.
